Measured values: article PMC8293762 (Slas Discovery, 2021)

Columns and labels:
HCN4 [1] = target: T1, HCN4 (Homo sapiens, UniProt Q9Y3Q4); test: Random screening of ~16,000 compounds for HCN4 blockade, IonWorks; type: cell-based; settings: six-pulse protocol; blockade traces, Fig. 3C
T1 sequence (Q9Y3Q4 1-1203): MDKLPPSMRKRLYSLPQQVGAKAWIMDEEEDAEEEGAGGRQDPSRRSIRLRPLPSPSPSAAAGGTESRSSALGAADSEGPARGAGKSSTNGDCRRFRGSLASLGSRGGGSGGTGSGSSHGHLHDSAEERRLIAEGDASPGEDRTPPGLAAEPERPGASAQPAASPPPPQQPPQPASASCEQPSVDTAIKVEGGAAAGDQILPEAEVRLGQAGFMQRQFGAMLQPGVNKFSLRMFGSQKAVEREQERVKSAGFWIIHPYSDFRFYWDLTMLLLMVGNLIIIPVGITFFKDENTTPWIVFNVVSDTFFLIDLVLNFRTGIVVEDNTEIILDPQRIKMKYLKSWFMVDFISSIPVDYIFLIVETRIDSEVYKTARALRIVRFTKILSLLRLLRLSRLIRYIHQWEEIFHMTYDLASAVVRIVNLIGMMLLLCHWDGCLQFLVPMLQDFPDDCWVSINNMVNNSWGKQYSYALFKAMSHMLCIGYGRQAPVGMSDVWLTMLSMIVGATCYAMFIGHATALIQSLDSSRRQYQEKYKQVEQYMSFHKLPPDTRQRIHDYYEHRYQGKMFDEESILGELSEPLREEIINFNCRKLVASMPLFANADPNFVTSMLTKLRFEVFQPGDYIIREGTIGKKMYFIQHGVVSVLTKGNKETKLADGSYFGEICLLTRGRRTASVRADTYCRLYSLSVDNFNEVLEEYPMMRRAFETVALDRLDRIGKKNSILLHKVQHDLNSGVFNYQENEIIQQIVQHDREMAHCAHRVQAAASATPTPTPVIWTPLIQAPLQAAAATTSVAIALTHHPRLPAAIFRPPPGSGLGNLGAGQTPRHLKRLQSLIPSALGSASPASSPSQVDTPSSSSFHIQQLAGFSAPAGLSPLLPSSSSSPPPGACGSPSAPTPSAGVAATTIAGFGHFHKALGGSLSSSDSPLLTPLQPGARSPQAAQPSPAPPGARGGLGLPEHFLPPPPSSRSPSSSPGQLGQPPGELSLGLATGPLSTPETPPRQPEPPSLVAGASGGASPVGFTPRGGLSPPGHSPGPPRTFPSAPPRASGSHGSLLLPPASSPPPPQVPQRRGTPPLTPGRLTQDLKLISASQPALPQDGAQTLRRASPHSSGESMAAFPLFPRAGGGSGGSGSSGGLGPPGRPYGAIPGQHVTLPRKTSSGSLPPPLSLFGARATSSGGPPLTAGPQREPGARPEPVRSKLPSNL
Procedure, shortened: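 Human HCN4 (Thr110Ser) stably expressed in CHO-K1 cells, grown at 37 °C, then held at 30 °C for 2−8 days before recording. Perforated-patch (amphotericin B) IonWorks recording, SH mode then PPC mode. Held at −30 mV with a +10 mV leak prepulse, then six hyperpolarizing pulses. Test compound at 30 μM, DMSO 0.3% per well. Current at end of last pulse read before and 5−10 min after addition; percent inhibition from post/pre ratio.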

[2] = tested on: isolated rat right atrium; test: Heart rate in isolated rat right atrium in vitro; settings: data not shown
HCN4 [3] = target: T1, HCN4; type: cell-based; settings: six repetitive hyperpolarization pulses, Fig. 2A,B

Use dependence of HCN4 blockade according to pulse number (HCN4 [3]) | Compound | Use dependence of HCN4 blockade over six pulses (HCN4 [1]) | Effect on heart rate in isolated rat right atrium [2]
 | O=C(c1ccc(-n2cccn2)nc1)N1CCN2C(=O)OC(c3ccccc3)(c3ccccc3)[C@H]2C1 [T-788, (8aR)-1,1-diphenyl-7-[6-(1H-pyrazol-1-yl)pyridine-3-carbonyl]hexahydro-3H-[1,3]oxazolo[3,4-a]pyrazin-3-one] | almost the same blockade or even a decreasing blockade over six pulses | reduced heart rate
 | ZD7288 [reference compound] | almost the same blockade or even a decreasing blockade over six pulses | 
 | FC(F)(F)c1cccc(-c2ccc3c(c2)CNCC3)c1 [T-524, 7-[3-(trifluoromethyl)phenyl]-1,2,3,4-tetrahydroisoquinoline] | almost the same blockade or even a decreasing blockade over six pulses | reduced heart rate
 | COc1cc(Cl)c(S(=O)(=O)N[C@@H](C)C(=O)N2CCC(N3CCCCC3)CC2)cc1Cl [T-478, N-[(2S)-1-([1,4′-bipiperidin]-1′-yl)-1-oxopropan-2-yl]-2,5-dichloro-4-methoxybenzene-1-sulfonamide] | use-dependent blockade | reduced heart rate
use-dependent blockade | COc1cc2c(cc1OC)CC(=O)N(CCCN(C)C[C@H]1Cc3cc(OC)c(OC)cc31)CC2 [Ivabradine] |  | 
